{"data": "Assay results collected from several papers", "target": "Rho-associated protein kinase 1 (ROCK1, Homo sapiens, UniProt Q13464)", "note": "Protocols differ between the studies behind these lines."}
{"SMILES": "CN1CCN(c2cnc3c(C4CCN(C(=O)c5ccc(OC(F)(F)F)cc5N)CC4)ncnc3c2)CC1", "observed": "cell-free assay", "technique": "competition with immobilised ligand", "tested at": "1 µM", "endpoint": "remaining binding", "result": "100%"}
{"SMILES": "CC/C(=N\\NC(=O)C(C)Nc1ccccc1)c1ccc(O)c(C)c1O (centres unmarked)", "observed": "enzyme activity", "action": "inhibitor", "tested at": "0.1 µM", "endpoint": "inhibition", "result": "18.5%"}
{"SMILES": "CC(C)(O)[C@H]1CC[C@H](Nc2ccc3ncc(-c4cccc(C(F)(F)F)c4)n3n2)CC1", "observed": "enzyme activity", "action": "inhibitor", "tested at": "1 µM", "endpoint": "remaining activity", "result": "94%"}
{"SMILES": "CCCCNc1ncc2c(-c3ccc(F)cc3)nn(C[C@H]3CC[C@H](N)CC3)c2n1", "observed": "target engagement in cells", "action": "inhibitor", "technique": "chemoproteomics", "tested at": "20 mM", "endpoint": "inhibition", "result": "54.3%"}
{"SMILES": "COc1cc2ncnc(Nc3ccc(Oc4ccccc4)c(C)c3C)c2cc1OC", "observed": "enzyme activity", "action": "inhibitor", "tested at": "1 µM", "endpoint": "inhibition", "result": "-12%"}
{"SMILES": "O=c1nc(-c2ccccn2)sc2ccccc12", "observed": "binding", "technique": "competition with immobilised ligand", "tested at": "1 µM", "endpoint": "remaining binding", "result": "100%"}
{"SMILES": "Cc1cc(NC(=O)c2cccc3cc(-c4cccc5[nH]nc(N)c45)ccc23)ccc1F", "observed": "enzyme activity", "action": "inhibitor", "tested at": "0.1 µM", "endpoint": "activity vs control", "result": "110%"}
{"SMILES": "CN(C)c1ncnc(-c2ccc3nc(Nc4cc(CN5CCN(C(=O)CC(F)(F)F)CC5)ccn4)[nH]c3c2)c1Cl", "observed": "cell-free assay", "technique": "competition with immobilised ligand", "tested at": "1 µM", "endpoint": "remaining binding", "result": "100%"}
{"SMILES": "c1ccc(CNc2nc(N3CCOc4ccccc43)nc3c2CCCC3)cc1", "observed": "target engagement in cells", "action": "inhibitor", "technique": "chemoproteomics", "tested at": "20 mM", "endpoint": "inhibition", "result": "3.9%"}
{"SMILES": "Cn1cncc1C1=CN(c2ncnc3[nH]cnc23)CCS1", "observed": "enzyme activity", "action": "inhibitor", "technique": "radiometric", "tested at": "2 µM", "endpoint": "inhibition", "result": "88.6%"}
{"SMILES": "COc1cc(-c2cn(C3CCc4ccccc4N(CC(F)(F)F)C3=O)nn2)ccc1-n1ccc(C)n1 (centres unmarked)", "observed": "cell-free assay", "technique": "competition with immobilised ligand", "tested at": "1 µM", "endpoint": "remaining binding", "result": "100%"}
{"SMILES": "CC(C)(C)c1nc(-c2cccc(NS(=O)(=O)c3c(F)cccc3F)c2F)c(-c2ccnc(N)n2)s1", "observed": "enzyme activity", "action": "inhibitor", "technique": "radiometric", "tested at": "1 µM", "endpoint": "remaining activity", "result": "104%"}
{"SMILES": "C[S+]([O-])c1ccc(-c2nc(-c3ccncc3)c(-c3ccc(F)cc3)[nH]2)cc1 (centres unmarked)", "observed": "cell-free assay", "tested at": "0.5 µM", "endpoint": "remaining signal", "result": "102%"}
{"SMILES": "CCCS(=O)(=O)Nc1ccc(F)c(C(=O)c2c[nH]c3ncc(-c4ccc(Cl)cc4)cc23)c1F", "observed": "enzyme activity", "action": "inhibitor", "tested at": "1 µM", "endpoint": "inhibition", "result": "< 10%"}
{"SMILES": "CC(=O)N1CCC(c2ccc(C(=O)NC(=N)N)cc2C(F)(F)F)CC1", "observed": "cell-free assay", "technique": "competition with immobilised ligand", "tested at": "1 µM", "endpoint": "remaining binding", "result": "87%"}
{"SMILES": "CCN(CC)CCNC(=O)c1c(C)[nH]c(/C=C2\\C(=O)Nc3ccc(F)cc32)c1C", "observed": "enzyme activity", "action": "inhibitor", "tested at": "0.3 µM", "endpoint": "inhibition", "result": "6%"}
{"SMILES": "CC(C)c1ccc(NC(=O)c2cccs2)c(-c2nc3ccccc3[nH]c2=O)c1", "observed": "enzyme activity", "action": "inhibitor", "tested at": "1 µM", "endpoint": "activity vs control", "result": "122%"}
{"SMILES": "O=C1NC(c2ccccn2)Sc2ccccc21 (centres unmarked)", "observed": "cell-free assay", "technique": "competition with immobilised ligand", "tested at": "1 µM", "endpoint": "remaining binding", "result": "82%"}
{"SMILES": "O=C(Nc1cnn(-c2csc(C(=O)NC3COC3)c2)c1)Nc1ccccc1Cl", "observed": "enzyme activity", "action": "inhibitor", "tested at": "5 µM", "endpoint": "remaining activity", "result": "109%"}
{"SMILES": "C=CC(=O)Nc1cc(Nc2nccc(Nc3cc(Cl)c(F)cc3C(C)(C)O)n2)c(OC)cc1N1CC[C@@H](N(C)C)C1", "observed": "enzyme activity", "action": "inhibitor", "tested at": "1 µM", "endpoint": "inhibition", "result": "0%"}
{"SMILES": "O=S(=O)(c1cccc2cnccc12)N1CCCNCC1", "observed": "cell-free assay", "tested at": "0.5 µM", "endpoint": "remaining signal", "result": "60.2%"}
{"SMILES": "Cc1ccc(Nc2nccc(N(C)c3ccc4c(C)n(C)nc4c3)n2)cc1S(N)(=O)=O", "observed": "enzyme activity", "action": "inhibitor", "tested at": "10 µM", "endpoint": "inhibition", "result": "18%"}
{"SMILES": "CCCOc1ccc(OC)c(F)c1C(=O)c1ccc(C(=O)N[C@@H]2CNC[C@H]2NC(=O)c2ccc3[nH]ncc3c2)cc1", "observed": "enzyme activity", "action": "inhibitor", "tested at": "10 µM", "endpoint": "remaining activity", "result": "8%"}
{"SMILES": "CNC(=O)c1cc(Oc2ccc(NC(=O)Nc3ccc(Cl)c(C(F)(F)F)c3)cc2)ccn1", "observed": "enzyme activity", "action": "inhibitor", "tested at": "10 µM", "endpoint": "inhibition", "result": "8%"}
{"SMILES": "CN(C)C1CCN(CC#Cc2nn(C3CCCC3)c3nc(NCc4ccccc4)ncc23)C1 (centres unmarked)", "observed": "enzyme activity", "action": "inhibitor", "technique": "FRET", "tested at": "1 µM", "endpoint": "inhibition", "result": "-1%"}
{"SMILES": "COc1ccc2c(c1)O[C@@H](c1ccc(OC)c(OC)c1)C[C@H]2NC(=O)C1(c2ccc3c(c2)OC(F)(F)O3)CC1", "observed": "cell-free assay", "technique": "competition with immobilised ligand", "tested at": "1 µM", "endpoint": "remaining binding", "result": "89%"}
{"SMILES": "Cc1ccc(C(=O)Nc2ccc(CN3CCN(C)CC3)c(C(F)(F)F)c2)cc1C#Cc1cnc2cccnn12", "observed": "enzyme activity", "action": "inhibitor", "tested at": "23.5 nM", "endpoint": "remaining activity", "result": "79%"}
{"SMILES": "Cc1nc(N2CC[C@@H](O)C2)ncc1-c1cc(C(F)(F)F)cc2[nH]ncc12", "observed": "binding", "technique": "competition with immobilised ligand", "tested at": "1 µM", "endpoint": "remaining binding", "result": "91%"}
{"SMILES": "C[C@@H](N)[C@H]1CC[C@H](C(=O)Nc2ccncc2)CC1", "observed": "cell-free assay", "tested at": "0.5 µM", "endpoint": "remaining signal", "result": "31.5%"}
